Test results reported in ChEMBL document CHEMBL1138867, “Design, synthesis, potency, and cytoselectivity of anticancer agents derived by parallel synthesis from alpha-aminosuberic acid” (J Med Chem, 2006).

Tests used:
MM96L [1] = experiment: Induction of histone H4 acetylation in human MM96L cells; assay type: functional, cell-based
Method in brief: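 MM96L melanoma cells were exposed for 8 h to 0.05, 0.5 or 5 µg/mL compound, with DMSO vehicle and untreated controls. Histones were extracted and resolved by TAU gel electrophoresis to separate non-, mono-, di-, tri- and tetra-acetylated histone H4.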

NFF [2] = experiment: Antiproliferative activity against human NFF cells; assay type: functional, cell-based
Method in brief: (§1)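 Cells cultured in RPMI 1640 with 10% heat-inactivated FCS, 3 mM HEPES, 5% CO2, 37 °C; NFF are primary neonatal foreskin fibroblasts. Cells were seeded at 5 × 10^3/well and left to adhere overnight. They were exposed to compound for 24 h, then the medium was replaced and cells grown a further 72 h. Survival was read by SRB staining at 564 nm, giving IC50.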

MM96L [3] = experiment: Antiproliferative activity against human MM96L cells; assay type: functional, cell-based; method in brief: as §1
[4] = Antiproliferative activity against human MM229 cells; assay type: functional, cell-based; method in brief: as §1
[5] = Antiproliferative activity against human MM329 cells; assay type: functional, cell-based; method in brief: as §1
[6] = Antiproliferative activity against human MM470 cells; assay type: functional, cell-based; method in brief: as §1
[7] = Antiproliferative activity against human MM604 cells; assay type: functional, cell-based; method in brief: as §1
[8] = Antiproliferative activity against human Mel RM cells; assay type: functional, cell-based; method in brief: as §1
[9] = Antiproliferative activity against human Mel FH cells; assay type: functional, cell-based; method in brief: as §1
SK-MEL-28 = experiment: Antiproliferative activity against human SK-Mel-28 cells; assay type: functional, cell-based; method in brief: as §1
DO4 = experiment: Antiproliferative activity against human DO4 cells; assay type: functional, cell-based; method in brief: as §1
[10] = Antiproliferative activity against human D14 cells; assay type: functional, cell-based; method in brief: as §1
[11] = Antiproliferative activity against human D11 cells; assay type: functional, cell-based; method in brief: as §1
[12] = Antiproliferative activity against human D17 cells; assay type: functional, cell-based; method in brief: as §1
[13] = Antiproliferative activity against human LSP M2 cells; assay type: functional, cell-based; method in brief: as §1
[14] = Antiproliferative activity against human AF6 cells; assay type: functional, cell-based; method in brief: as §1
[15] = Antiproliferative activity against human AO7 RM cells; assay type: functional, cell-based; method in brief: as §1
A2058 = experiment: Antiproliferative activity against human A2058 cells; assay type: functional, cell-based; method in brief: as §1
HeLa = experiment: Antiproliferative activity against human HeLa cells; assay type: functional, cell-based; method in brief: as §1
NFF [16] = experiment: Selectivity index, IC50 for MM229 over IC50 for NFF cells; assay type: functional, Homo sapiens
Method in brief: (§2)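 Selectivity index: IC50 for normal neonatal foreskin fibroblasts (NFF) relative to IC50 for each cancer line, both from the same survival assay. Cells grown in RPMI 1640 with 10% heat-inactivated FCS at 37 °C and 5% CO2, plated at 5 × 10^3 cells/well and left to adhere overnight. Compound exposure 24 h, then removed and cells regrown 72 h in fresh medium. Fixed with methylated spirits, stained with sulforhodamine B, read at 564 nm.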

NFF [17] = experiment: Selectivity index, IC50 for MM329 over IC50 for NFF cells; assay type: functional, Homo sapiens; method in brief: as §2
NFF [18] = experiment: Selectivity index, IC50 for MM470 over IC50 for NFF cells; assay type: functional, Homo sapiens; method in brief: as §2
NFF [19] = experiment: Selectivity index, IC50 for MM604 over IC50 for NFF cells; assay type: functional, Homo sapiens; method in brief: as §2
NFF [20] = experiment: Selectivity index, IC50 for Mel RM over IC50 for NFF cells; assay type: functional, Homo sapiens; method in brief: as §2
NFF [21] = experiment: Selectivity index, IC50 for Mel FH over IC50 for NFF cells; assay type: functional, Homo sapiens; method in brief: as §2
NFF [22] = experiment: Selectivity index, IC50 for DO4 over IC50 for NFF cells; assay type: functional, Homo sapiens
NFF [23] = experiment: Selectivity index, IC50 for D14 over IC50 for NFF cells; assay type: functional, Homo sapiens
NFF [24] = experiment: Selectivity index, IC50 for D11 over IC50 for NFF cells; assay type: functional, Homo sapiens
NFF [25] = experiment: Selectivity index, IC50 for D17 over IC50 for NFF cells; assay type: functional, Homo sapiens
NFF [26] = experiment: Selectivity index, IC50 for LSP M2 over IC50 for NFF cells; assay type: functional, Homo sapiens; method in brief: as §2
NFF [27] = experiment: Selectivity index, IC50 for AF6 over IC50 for NFF cells; assay type: functional, Homo sapiens
NFF [28] = experiment: Selectivity index, IC50 for AO7 RM over IC50 for NFF cells; assay type: functional, Homo sapiens
NFF [29] = experiment: Selectivity index, IC50 for A2058 over IC50 for NFF cells; assay type: functional, Homo sapiens
NFF [30] = experiment: Selectivity index, IC50 for HeLa over IC50 for NFF cells; assay type: functional, Homo sapiens

## CN(C)c1ccc(C(=O)NC(CCCCCC(=O)NO)C(=O)NCc2ccccc2)cc1 (centres undefined)
MM96L [1]
  Activity: Dose-dependent effect
NFF [2]
  IC50: 870 nM
MM96L [3]
  IC50: 130 nM
[4]
  IC50: 600 nM
[5]
  IC50: 60 nM
[6]
  IC50: 90 nM
[7]
  IC50: 10 nM
[8]
  IC50: 950 nM
[9]
  IC50: 80 nM
SK-MEL-28
  IC50: 60 nM
DO4
  IC50: 120 nM
[10]
  IC50: 260 nM
[11]
  IC50: 300 nM
[12]
  IC50: 60 nM
[13]
  IC50: 450 nM
[14]
  IC50: 300 nM
[15]
  IC50: 180 nM
A2058
  IC50: 100 nM
HeLa
  IC50: 90 nM
NFF [16]
  Ratio IC50: 1.5
NFF [17]
  Ratio IC50: 14.5
NFF [18]
  Ratio IC50: 9.7
NFF [19]
  Ratio IC50: 87
NFF [20]
  Ratio IC50: 0.9
NFF [21]
  Ratio IC50: 10.9
NFF [22]
  Ratio IC50: 7.3
NFF [23]
  Ratio IC50: 3.3
NFF [24]
  Ratio IC50: 2.9
NFF [25]
  Ratio IC50: 14.5
NFF [26]
  Ratio IC50: 1.9
NFF [27]
  Ratio IC50: 2.9
NFF [28]
  Ratio IC50: 4.8
NFF [29]
  Ratio IC50: 8.7
NFF [30]
  Ratio IC50: 9.7
